In the library only some 2.2% were active in any assay of this set; here they are far more common.
UBC9 SUMO inh = inhibitors of in vitro SUMOylation cascade, primary screen, biochemical, HTRF, uHTS. SUMO-conjugating enzyme UBC9 (Homo sapiens), P63279. HTRF SUMOylation assay, SAE1/SAE2 + UBC9. inhibition, % at 35 µM. hit rate 0.36% among 290,000; in the data active means inhibition above about 50%, passing the limit was not always enough; inconclusive means no clear call, values can overlap the other calls
Target sequence (P63279 whole entry, looked up): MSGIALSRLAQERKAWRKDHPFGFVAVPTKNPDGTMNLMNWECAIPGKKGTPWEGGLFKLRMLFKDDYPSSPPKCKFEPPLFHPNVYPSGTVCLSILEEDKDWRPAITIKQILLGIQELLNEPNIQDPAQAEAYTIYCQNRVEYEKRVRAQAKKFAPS
UBC13 inh = UBC13 polyubiquitin chain formation inhibitors, primary screen, biochemical, TR-FRET, uHTS | Ubiquitin-conjugating enzyme E2 N (Homo sapiens), P61088 | inhibition, % at 20 µM | hit rate 0.47% among 330,000 | AID 485273, 2010; in the data active means inhibition above about 45%, passing the limit was not always enough; inconclusive means no clear call, values can overlap the other calls
GSTO1 counter = inhibitors of recombinant GSTO1, primary screen, counter-screen for RBBP9 inhibitor project, biochemical, fluorescence polarization | activity-based probe fluorescence polarization | inhibition, % at 5.96 µM | Glutathione S-transferase omega-1 (Homo sapiens), P78417 | AID 1974, 2009 | hit rate 1.1% among 300,000;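 active means inhibition above the campaign mean inhibition plus 3 SD, cut at about 35% in these data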;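 further: 0% = GSTO1-1 with DMSO and 100% = wells lacking GSTO1-1 enzyme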
Target sequence (P78417 whole entry, looked up): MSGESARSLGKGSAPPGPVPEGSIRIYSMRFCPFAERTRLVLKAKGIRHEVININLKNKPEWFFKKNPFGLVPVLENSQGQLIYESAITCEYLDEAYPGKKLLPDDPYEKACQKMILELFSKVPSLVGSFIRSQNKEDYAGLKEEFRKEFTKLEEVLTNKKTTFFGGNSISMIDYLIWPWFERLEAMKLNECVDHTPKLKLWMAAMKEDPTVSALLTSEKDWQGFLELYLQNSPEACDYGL
Rin1-Abl PPI inh = inhibitors of Rin1-Abl protein binding, primary screen, biochemical, TR-FRET; hit rate 0.4% among 360,000; inhibition, % at 7.35 µM; Tyrosine-protein kinase ABL1 (Homo sapiens) + Ras and Rab interactor 1 (Homo sapiens), …; in the data active means inhibition above about 5%, passing the limit was not always enough
PAD4 FP inh = human PAD4 inhibitors, primary screen, biochemical, fluorescence polarization, 1536-well format | recombinant PAD4, RCA probe fluorescence polarization | inhibition, % at 6.36 µM | hit rate 0.41% among 330,000 | AID 485272, 2010;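 active means percent inhibition above a cutoff equal to the mean of all tested compounds plus 3 SD, cut at about 15% in these data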;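 further: 0% = PAD4 with RCA probe and DMSO and 100% = probe without PAD4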
Apaf-1 inh = inhibitors of human Apaf-1 apoptosome, primary screen, biochemical, DEVD-Rh110 fluorescence, uHTS; Apoptotic protease-activating factor 1 (Homo sapiens), O14727; reconstituted apoptosome caspase-3 activity; inhibition, % at 20 µM; hit rate 0.71% among 330,000; active means inhibition of at least 40% at 20 µM;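 further: plate controls were DMSO wells for no effect and DEVD-CHO caspase inhibitor wells for full effect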
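Assay system – apoptosome proteins · Medium – Hepes buffer, pH 7.5 · Also added – cytochrome c with DEVD-Rh110 · Timing – 30 min compound preincubation, 50 min activation, room temperature · Detection – Rh110 fluorescence, excitation 480 nm, emission 540 nm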
Casp3 counter = CASP3 inhibitor validation, counterassay for project on UBE2N polyubiquitination blockers, biochemical, one dose; shares compounds with UBC13 inh; Recombinant caspase-3, Caspase-Glo 3/7 luminescence, 60 min; inhibition, % at 20 µM; hit rate 4% among 1,400; AID 488856, 2010;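 active means mean inhibition across replicates above about 26%, limit read from the data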;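 further: plate controls were DMSO with caspase-3 for no effect and DMSO wells lacking enzyme for full effect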
Target sequence (P42574 whole entry, looked up): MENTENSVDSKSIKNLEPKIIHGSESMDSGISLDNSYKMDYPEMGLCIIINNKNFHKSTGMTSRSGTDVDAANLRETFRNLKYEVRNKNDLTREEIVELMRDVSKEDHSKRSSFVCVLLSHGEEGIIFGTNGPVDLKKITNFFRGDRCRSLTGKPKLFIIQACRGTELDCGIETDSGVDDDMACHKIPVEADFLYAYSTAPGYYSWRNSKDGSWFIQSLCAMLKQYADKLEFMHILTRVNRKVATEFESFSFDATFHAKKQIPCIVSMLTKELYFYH
UBC13 confirm = UBC13 polyubiquitination inhibitors, single-point retest, confirmation, biochemical, TR-FRET, single concentration; shares compounds with UBC13 inh; inhibition, % at 10 µM; hit rate 68% among 1,400; AID 488859, 2010; in the data active means inhibition above about 45%; inconclusive means no clear call, values can overlap the other calls
Apaf-1 inh conf2 = Apaf-1 inhibitors, single-dose retest, confirmation, biochemical, fluorescence, DEVD-Rh110, 20 µM; shares compounds with Apaf-1 inh; reconstituted apoptosome, caspase-3 DEVD-Rh110 fluorescence; inhibition, % at 20 µM; hit rate 25% among 1,800;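 active means mean inhibition of at least 40% at 20 µM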;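 further: plate controls were DMSO wells for no effect and DEVD-CHO caspase inhibitor control wells for full effect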
Rh110 interf inh = Rh110 fluorescence interference by putative Apaf-1 inhibitors, confirmation, artefact control for Apaf-1 inhibitor project, biochemical, 20 µM; shares compounds with Apaf-1 inh; quenched caspase reaction; activation (fluorescence interference), % at 20 µM; 1,800 tested, under 10 active; AID 504615, 2011;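 active means signal rise of 40% or more at 20 µM, treated as a fluorescence artifact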
Apaf1 inh interf = fluorescence interference of Apaf-1 inhibitor hits, dose response, artefact control for Apaf-1 inhibitor project. AID 588538, 2011. shares compounds with Apaf-1 inh. fluorescence interference counterscreen, Apaf-1 assay format. IC50, µM. 460 tested, under 10 active; call rule not given here
Starred values were filed as active, the others as inactive; u = inconclusive; x = not tested or not shown.

SMILES	UBC9 SUMO inh	UBC13 inh	GSTO1 counter	Rin1-Abl PPI inh	PAD4 FP inh	Apaf-1 inh	Casp3 counter	UBC13 confirm	Apaf-1 inh conf2	Rh110 interf inh	others
CC[C@@H](C)[C@@H]1CN([C@@H](C)CN2CCC[C@H]2CN2C(N)=NC[C@H]2CC(C)C)C(=N)N1CCc1ccc(Cl)c(Cl)c1	x	69*	x	4	-3	52*	0	70*	2	3
Oc1ccccc1-c1csc(-c2ccccc2)n1	8	1	7	0	-3	16	x	x	x	x
CCC(C)(C)c1ccc(OCCCC[n+]2ccc(C)cc2)c(C(C)(C)CC)c1	19	69*	3	x	0	48*	-2	99*	29	20
COc1ccc(-c2nc3ccc(Cl)cn3c2Cc2ccc(C)cc2)cc1OC	x	x	x	1	x	x	x	x	x	x
CCOC(=O)CCCCCC(=O)Nc1ccc2c(c1)C(=O)N([C@H](C)CO)C[C@@H](C)[C@H](CN(C)Cc1ccc3c(c1)OCO3)O2	x	7	x	5	1	4	x	x	x	x
O=C(CSc1nnc(-c2cccc(Br)c2)o1)NCC1CCCO1 (configuration not stated)	x	x	x	4	x	x	x	x	x	x
Fc1ccc(Nc2nc(NCc3cccs3)nc3ccsc23)cc1	x	x	x	-7	x	x	x	x	x	x
C#CCOCCOCCOCCNc1nc(N2CCN(C(=O)[C@H]([C@@H](C)CC)n3cc([C@@H](N)Cc4ccc(O)cc4)nn3)CC2)nc(N2CCN(C(=O)[C@H](Cc3cc4ccccc4[nH]3)n3cc([C@@H](N)CC(C)C)nn3)CC2)n1	x	87*	-7	-2	-3	63*	-4	61*	30	-3
CCC[C@@H](CN1CCC[C@H]1CN1C(N)=NC[C@H]1CC(C)C)N1C[C@@H](Cc2ccccc2)N(CCCC2CCCC2)C1=N	x	77*	x	2	-4	59*	-1	83*	15	9
CCCCCCCCCCCCCCCC[n+]1cccc(C(=O)N(CC)CC)c1	-7	70*	2	-2	1	74*	-2	94*	72*	20	Apaf1 inh interf=>100
CCOCC(=O)Nc1ccc(S(=O)(=O)N2CCC(c3nc4ccccc4[nH]3)CC2)cc1	x	-6	0	3	-1	10	x	x	x	x
COc1cc2c(cc1O)CC[n+]1cc3c(OC)c(OC)ccc3cc1-2	-4	-99	-8	-6	2	-6	x	x	x	x
CC(C)(C)c1ccc(S(=O)(=O)N2CCc3nc4ccccc4c(C(=O)O)c3C2)cc1	11	-5	-1	1	1	5	x	x	x	x
COC(=O)c1c(NC(=O)c2ccc(OC(C)C)cc2)sc2c1CC(C)(C)NC2(C)C	2	84*	-2	-3	-2	53*	-2	60*	10	7
FC(F)(F)c1cc(CO[C@@H]2CCCN[C@@H]2c2ccccc2)cc(C(F)(F)F)c1	x	58*	3	-2	7	47*	2	55*	10	8
Oc1ccc(NC(=S)N=Nc2c(O)[nH]c3ccccc23)cc1	-36	92*	4	-3	2	3	6	103*	x	x
CCn1c(C)[n+](CC)c2ccc(S(=O)(=O)N(C)C)cc21	11	4	1	-1	7	13	x	x	x	x
CC1CN(Cc2ccccc2)C(=S)N(c2ccccc2)C1=O (configuration not stated)	x	x	x	3	x	x	x	x	x	x
O=C(C[C@H]1C[C@H](C(=O)N2CCOCC2)[C@@]2(CCC3CCCC3)c3[nH]c4cc(-c5ccco5)ccc4c3CCN2C1=O)NCCN1CCOCC1	x	x	x	0	1	36	x	x	x	x
CCC(C(=O)NC1CCCC1)N(C(=O)c1snc(C(N)=O)c1N)c1ccc(OC)cc1 (configuration not stated)	10	52*	1	0	2	6	-1	62*	x	x
CCc1ccc(OCC(=O)NNC(=O)c2cnccn2)c(Br)c1	-9	53*	5	0	-3	3	4	41	x	x
COc1ccc(/C=N/Nc2cc(C)nc3ccc(OC)cc23)c(OC)c1	10	102*	-4	-15	-3	43*	4	122*	0	7
CCC[C@@H](CN1CCC[C@H]1CN1C(N)=NC[C@@H]1Cc1ccccc1)N1C[C@@H](Cc2ccccc2)N(CCc2ccc(Cl)c(Cl)c2)C1=N	x	75*	x	0	0	78*	1	77*	30	-5
C#CCOCCOCCOCCNc1nc(N2CCN(C(=O)C([C@@H](C)O)n3cc([C@@H](N)CCCCN)nn3)CC2)nc(N2CCN(C(=O)[C@H](CCCN=C(N)N)n3cc(C(N)[C@@H](C)CC)nn3)CC2)n1 (some centres not stated)	x	101*	x	-3	-1	46*	7	111*	-3	-3
Cc1ccc(OCC(=O)NNC(=O)c2ccc(F)c(S(=O)(=O)N3CCOCC3)c2)cc1C	x	x	x	-1	x	x	x	x	x	x
SMILES	UBC9 SUMO inh	UBC13 inh	GSTO1 counter	Rin1-Abl PPI inh	PAD4 FP inh	Apaf-1 inh	Casp3 counter	UBC13 confirm	Apaf-1 inh conf2	Rh110 interf inh	others
CCN(c1ccccc1)S(=O)(=O)c1ccc(Cl)c(NC(=O)COC(=O)c2ccc(O)cc2)c1	2	6	-2	0	5	3	x	x	x	x
CCCCCCCNC(=O)C1(CC2CC(c3ccc(Cl)cc3)=NO2)CCNCC1 (configuration not stated)	-7	83*	-3	5	1	41*	0	80*	30	9
CCN(CC)CCOC(=O)c1ccc(N/C=C(/C#N)c2nc(-c3cccc(OC)c3)cs2)cc1	-12	99*	-3	0	-6	55*	0	-2	7	3
COc1ccc(Cl)cc1-c1cc(C(=O)Nc2ccc(Br)cc2)[nH]n1	x	x	x	-1	x	x	x	x	x	x
O=C(NCCc1ccccc1)c1ccc(NC(=O)C2CCCC2)cc1	x	x	x	-1	x	x	x	x	x	x
O=C1C(Cl)=C(N2CCCC2)C(=O)N1c1ccccc1F	5	-6	30	-3	-7	0	x	x	x	x
CCCCCCCCN1N=N[C@H]2[C@H]1[C@@H]1C[C@H]2N(C(=O)OC(C)(C)C)O1	x	x	x	1	0	19	x	x	x	x
CCN(CC)C(=O)[C@H]1CC(CC(=O)NC/C=C(\C)CCC=C(C)C)C(=O)N2CCc3c([nH]c4ccccc34)[C@]12C (some centres not stated)	x	12	x	3	-1	32	x	x	x	x
